Several values for one entry are separate records, joined by “and”; a condition that tells them apart may be missing. Equal entries are not always repeated.
Assays:
[1] = system: peripheral blood lymphocytes; experiment: Peripheral blood lymphocytes; format: in vivo; settings: SD rats, single oral dose (3 mg/kg), 1 week later
How it was run: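 Male SD rats (6–8 weeks) were randomised and bled (20 μL, tail vein) for a baseline (0 h) lymphocyte count on a haematology analyser. Each received one oral dose of test compound (0.3, 1 or 3 mg/kg, in distilled water) or vehicle. Lymphocytes were counted again at 2, 4, 8, 12, 24, 72, 96, 144 and 168 h; n = 5.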

[2] = Heart rate measurement after a single oral dose; format: in vivo; settings: SD rats, single oral dose 10 mg/kg
How it was run: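 Male SD rats (6–8 weeks) had baseline heart rate taken with a non-invasive rodent blood-pressure/heart-rate meter. They then received a single oral 10 mg/kg dose of test compound in distilled water, or vehicle. Heart rate was re-measured at 2, 4, 8, 12, 24 and 48 h after dosing; n = 5.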

[3] = system: SDS-induced skin irritation; experiment: SDS-induced acute skin irritation and inflammation mouse model; format: in vivo; settings: KM mice, MTX 1.5 mg/kg, data not shown
How it was run: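 Female KM mice had back hair removed and received 200 μL 15% SDS topically once daily for 7 days. From Day 8 they were dosed orally each day for 10 days with test compound (0.3–2.4 mg/kg, in water) or vehicle. On Day 18, skin thickness was measured. Skin was then fixed in 4% paraformaldehyde, cut into 5 μm H&E sections and scored blind (0–3 each) for epidermal thickening, fibroplasia, inflammatory infiltration and vasodilatation; n = 11.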

S1P3 (EDG3) = S1P3 (EDG3) (Homo sapiens, UniProt Q99500); experiment: β-arrestin assay; format: cell-based
How it was run: (§1)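 Test compound (DMSO stock), at a range of concentrations, was added for 2 or 4 h at 37 °C. Receptor–β-arrestin recruitment was read as β-galactosidase enzyme-fragment complementation, with chemiluminescence measured after 1 h in detection reagent at room temperature. Activity was computed from the concentration series.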

S1P4 (EDG6) = target: T1, S1P4 (EDG6) (Homo sapiens, UniProt O95977); experiment: β-arrestin assay; format: cell-based
T1 sequence (O95977 1-384): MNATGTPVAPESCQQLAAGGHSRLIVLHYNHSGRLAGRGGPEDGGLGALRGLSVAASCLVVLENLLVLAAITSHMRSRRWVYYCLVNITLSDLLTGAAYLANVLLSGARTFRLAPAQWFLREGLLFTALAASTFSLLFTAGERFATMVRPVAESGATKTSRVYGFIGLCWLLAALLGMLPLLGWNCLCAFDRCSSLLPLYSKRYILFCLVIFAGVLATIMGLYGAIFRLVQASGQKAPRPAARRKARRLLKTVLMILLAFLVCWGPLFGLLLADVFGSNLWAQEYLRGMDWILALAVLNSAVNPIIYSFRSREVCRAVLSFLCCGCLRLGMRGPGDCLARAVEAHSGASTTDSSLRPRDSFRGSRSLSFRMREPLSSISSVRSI
How it was run: as §1

Chain of S1P3 (EDG3) (Q99500 whole entry, the tested form may be a part): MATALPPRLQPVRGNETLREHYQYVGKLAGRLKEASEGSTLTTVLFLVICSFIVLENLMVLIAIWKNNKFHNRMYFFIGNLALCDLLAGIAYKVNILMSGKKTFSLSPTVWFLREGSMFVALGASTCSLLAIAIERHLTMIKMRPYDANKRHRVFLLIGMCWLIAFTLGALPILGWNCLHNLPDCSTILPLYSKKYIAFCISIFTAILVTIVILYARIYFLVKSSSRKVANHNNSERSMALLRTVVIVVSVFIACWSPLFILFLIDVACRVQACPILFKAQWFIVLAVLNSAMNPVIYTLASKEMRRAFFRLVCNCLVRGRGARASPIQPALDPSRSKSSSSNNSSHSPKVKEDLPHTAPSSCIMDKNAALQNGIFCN

Compound: CCCCCCCCc1ccc(CCC(N)(CO)CO)cc1 [FTY720, fingolimod]
- Lymphocyte reduction 1 week after one administration [1]: 26%
- Duration of heart rate decrease [2]: 12 h
- Heart rate decrease ([2]; as early as 2 h after treatment, 10 mg/kg): 22% and 20%

Compound: CN(Cc1cnc2nc(N)nc(N)c2n1)c1ccc(C(=O)N[C@@H](CCC(=O)O)C(=O)O)cc1 [MTX, Methotrexate]
- Body weight during treatment [3]: started to decline from Day 10

Compound: CCCCCCCCCCCCC/C=C/[C@@H](O)[C@@H](N)COP(=O)(O)O [S1P, Sphingosine-1-phosphate]
- EC50 (S1P3 (EDG3)): 17.7 nM
- EC50 (S1P4 (EDG6)): 49.1 nM

From paper PMC7016294 (Acta Pharmaceutica Sinica. B, 2019)
